Results as given in ChEMBL document CHEMBL5316288, “Synthetic Strategies for Improving Solubility: Optimization of Novel Pyrazolo[1,5-a]pyrimidine CFTR Activator That Ameliorates Dry Eye Disease” (J Med Chem, 2023).
Values after ≈ are worked out from the molar mass of the structure shown. Blank lines part the entries; values can stand above or below the compound they belong to. Active and inactive are the calls of the source. No cut-off for these calls is given here.

Experiments:
[1] = species: Mus musculus; assay: Amelioration ocular surface damage in scopolamine-induced dry eye in C57BL/6J mouse model assessed as recovery of tear volume at 0.3 %,TOP 3 times day for 10 days by phenol red thread test; type: functional, organism-based; settings: time 10.0 day
Summary of the method: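 In scopolamine-induced dry eye mice (0.5 mg/0.1 mL s.c. three times daily, 14 days), drops were given three times daily for 10 days. Scopolamine continued for the first 8 days. Tear volume was read with phenol red thread placed 15 s in the lateral canthus, wet length by caliper. Readings were taken before induction, after induction and after 10 days of drops; n = 5.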

[2] = species: Mus musculus; assay: Amelioration ocular surface damage in scopolamine-induced dry eye in C57BL/6J mouse model assessed as decrease in IL-17 mRNA expression level in conjunctiva at 0.3 %,TOP 3 times day for 10 days by RT-PCR analysis; type: functional, organism-based; settings: time 10.0 day
Summary of the method: (§1)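 Dry eye was induced with scopolamine hydrobromide 0.5 mg/0.1 mL given subcutaneously three times daily for 14 days. Eye drops were then applied to both eyes three times daily for 10 days, with scopolamine continued for the first 8 treatment days. The vehicle was 5% polyoxyl 35 castor oil in sodium phosphate buffer. Corneal and conjunctival IL-17 mRNA was measured by real-time PCR; mean ± S.E., n = 5.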

[3] = species: Mus musculus; assay: Amelioration ocular surface damage in scopolamine-induced dry eye in C57BL/6J mouse model assessed as decrease in TNF-alpha mRNA expression level in conjunctiva at 0.3 %,TOP 3 times day for 10 days by RT-PCR analysis; type: functional, organism-based; settings: time 10.0 day
Summary of the method: (§2)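 Dry eye was induced by subcutaneous scopolamine hydrobromide 0.5 mg/0.1 mL three times daily for 14 days. Eye drops (vehicle, 0.3% diquafosol or test agent) followed three times daily for 10 days, with scopolamine continued for the first 8 days. Cornea and conjunctiva mRNA for MMP-2 and TNF-α was quantified by real-time PCR; n = 5.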

[4] = species: Mus musculus; assay: Amelioration ocular surface damage in scopolamine-induced dry eye in C57BL/6J mouse model assessed as decrease in MMP-2 mRNA expression level in conjunctiva at 0.3 %,TOP 3 times day for 10 days by RT-PCR analysis; type: functional, organism-based; settings: time 10.0 day; summary of the method: as §2
[5] = species: Mus musculus; assay: Amelioration ocular surface damage in scopolamine-induced dry eye in C57BL/6J mouse model assessed as decrease in IL-17 mRNA expression level in cornea at 0.3 %,TOP 3 times day for 10 days by RT-PCR analysis; type: functional, organism-based; settings: time 10.0 day; summary of the method: as §1
[6] = species: Mus musculus; assay: Amelioration ocular surface damage in scopolamine-induced dry eye in C57BL/6J mouse model assessed as decrease in TNF-alpha mRNA expression level in cornea at 0.3 %,TOP 3 times day for 10 days by RT-PCR analysis; type: functional, organism-based; settings: time 10.0 day; summary of the method: as §2
[7] = species: Mus musculus; assay: Amelioration ocular surface damage in scopolamine-induced dry eye in C57BL/6J mouse model assessed as decrease in MMP-2 mRNA expression level in cornea at 0.3 %,TOP 3 times day for 10 days by RT-PCR analysis; type: functional, organism-based; settings: time 10.0 day; summary of the method: as §2
[8] = biological target: T1, Cystic fibrosis transmembrane conductance regulator (Homo sapiens, UniProt P13569); assay: Activation of human wild-type CFTR stably expressed in rat FRT cells assessed as increase in apical membrane chloride current incubated for 20 mins by patch-clamp assay; type: cell-based
T1 sequence (P13569 whole entry): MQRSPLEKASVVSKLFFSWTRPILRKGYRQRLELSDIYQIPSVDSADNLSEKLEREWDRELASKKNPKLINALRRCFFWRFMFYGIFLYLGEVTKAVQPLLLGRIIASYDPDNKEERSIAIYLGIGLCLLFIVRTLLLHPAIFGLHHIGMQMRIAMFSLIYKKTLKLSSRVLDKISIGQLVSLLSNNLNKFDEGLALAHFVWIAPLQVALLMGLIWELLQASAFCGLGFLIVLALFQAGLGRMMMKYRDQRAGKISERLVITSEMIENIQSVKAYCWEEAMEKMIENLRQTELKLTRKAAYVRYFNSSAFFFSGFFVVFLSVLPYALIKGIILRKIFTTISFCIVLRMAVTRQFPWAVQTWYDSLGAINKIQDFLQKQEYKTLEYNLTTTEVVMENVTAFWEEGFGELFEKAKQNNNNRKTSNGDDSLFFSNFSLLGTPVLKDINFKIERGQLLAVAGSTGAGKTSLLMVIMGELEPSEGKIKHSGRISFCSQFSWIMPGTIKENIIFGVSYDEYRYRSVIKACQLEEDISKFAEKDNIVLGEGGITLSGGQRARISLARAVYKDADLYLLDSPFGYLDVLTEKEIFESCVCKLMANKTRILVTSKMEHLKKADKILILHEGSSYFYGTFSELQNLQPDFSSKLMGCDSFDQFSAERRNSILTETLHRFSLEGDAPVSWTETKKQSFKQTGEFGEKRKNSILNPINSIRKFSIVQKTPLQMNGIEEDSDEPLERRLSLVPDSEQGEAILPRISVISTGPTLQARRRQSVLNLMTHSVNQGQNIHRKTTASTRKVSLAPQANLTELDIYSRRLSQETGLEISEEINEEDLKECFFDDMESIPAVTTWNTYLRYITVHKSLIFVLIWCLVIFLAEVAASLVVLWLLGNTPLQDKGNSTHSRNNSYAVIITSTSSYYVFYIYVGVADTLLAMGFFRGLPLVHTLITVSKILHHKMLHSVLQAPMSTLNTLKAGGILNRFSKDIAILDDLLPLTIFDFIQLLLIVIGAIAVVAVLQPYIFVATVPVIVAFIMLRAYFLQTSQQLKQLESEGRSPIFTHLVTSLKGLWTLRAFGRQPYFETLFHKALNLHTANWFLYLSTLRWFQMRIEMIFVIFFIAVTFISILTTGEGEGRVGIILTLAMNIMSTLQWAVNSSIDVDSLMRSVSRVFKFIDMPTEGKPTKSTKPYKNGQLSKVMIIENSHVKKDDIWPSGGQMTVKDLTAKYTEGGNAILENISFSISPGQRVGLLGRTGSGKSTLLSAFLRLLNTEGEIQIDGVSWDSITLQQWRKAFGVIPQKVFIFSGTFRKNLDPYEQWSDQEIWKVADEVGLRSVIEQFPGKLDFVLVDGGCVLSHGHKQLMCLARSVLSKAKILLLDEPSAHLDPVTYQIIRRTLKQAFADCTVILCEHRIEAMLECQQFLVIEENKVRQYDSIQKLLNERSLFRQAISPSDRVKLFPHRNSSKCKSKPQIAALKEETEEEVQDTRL

[9] = biological target: T1, Cystic fibrosis transmembrane conductance regulator; assay: Activation of human wild-type CFTR stably expressed in CHO-K1 cells co-expressing halide sensors YFP-H148Q/I152L assessed as CFTR-mediated iodide influx incubated for 10 mins by YFP fluorescence quenching assay; type: cell-based
[10] = species: Mus musculus; assay: Effect on tear secretion in C57BL/6J mouse assessed as increase in tear volume at 1 to 72 uM,TOP and measured upto 6 hrs by phenol red thread test; type: functional; settings: dose 1-72 µM
Summary of the method: (§3)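 Normal female C57BL/6J mice received 2.5 μL eye drops in both eyes, held for 30 s. Vehicle was 5% polyoxyl 35 castor oil in sodium phosphate buffer. Tear volume was read by phenol red thread placed 15 s in the lateral canthus, wet length by caliper. Readings were taken at 0 h (baseline) and at 1, 3 and 6 h post-dose; n = 6.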

[11] = species: Mus musculus; assay: Effect on tear secretion in C57BL/6J mouse assessed as maximum tear volume at 1 to 72 uM,TOP and measured after 3 hr by phenol red thread test; type: functional; settings: dose 1-72 µM; summary of the method: as §3
[12] = Cytotoxicity against human Conjunctival epithelial cells assessed as reduction in cell viability at 30 uM incubated for 48 hrs with medium changed every 12 hrs by MTS assay; type: toxicity, cell-based
Summary of the method: (§4)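 Immortalized human corneal or conjunctival epithelial cells were plated and, after 24 h, exposed to 30 μM compound for 48 h. DMSO served as control and 0.01% Triton X-100 as the lysis control. Medium and compound were renewed every 12 h. Viability was read by MTS, 1 h incubation, absorbance at 490 nm; n = 3.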

[13] = Solubility of compound in PBS at 7.5 at 0.5 mg/ml incubated for 90 mins by LC-MS/MS analysis; type: physicochemical; settings: PBS, pH 7.5
Summary of the method: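 Thermodynamic solubility: compound at 0.5 mg/mL in isotonic phosphate-buffered saline, pH 7.5, vortexed for 90 min. The solution was then filtered sequentially through 0.45, 1.2 and 5.0 μm filters. Concentration was measured by LC-MS/MS against a ≥6-point internal-standard calibration curve (weighted 1/x linear or quadratic) and back-calculated.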

[14] = Cmax in New Zealand White Rabbit conjunctiva at 0.1 mg per eye, TOP and measured upto 72 hrs by LC-MS/MS analysis; type: ADME, tissue-based, Oryctolagus cuniculus; design: dose 0.1 mg, time < 72 hrs, route top; settings: topical or ocular
Summary of the method: (§5)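 Male New Zealand White rabbits each received a single topical eye drop of 0.1 mg/eye, formulated in 5% polyoxyl 35 castor oil in sodium phosphate buffer. Plasma, tear, cornea, conjunctiva and retina were sampled from one eye at 0.5, 1, 4, 8, 12, 24, 48 and 72 h. Levels were measured by LC-MS/MS in tear and tissue homogenates. Parameters came from non-compartmental analysis of composite means, n = 3.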

[15] = Cytotoxicity against human Corneal epithelial cells assessed as reduction in cell viability at 30 uM incubated for 48 hrs with medium changed every 12 hrs by MTS assay; type: toxicity, cell-based; summary of the method: as §4
[16] = Tmax in New Zealand White Rabbit conjunctiva at 0.1 mg per eye, TOP and measured upto 72 hrs by LC-MS/MS analysis; type: ADME, tissue-based, Oryctolagus cuniculus; settings: in vivo, topical_or_ocular; summary of the method: as §5
[17] = Half life in New Zealand White Rabbit conjunctiva at 0.1 mg per eye, TOP and measured upto 72 hrs by LC-MS/MS analysis; type: ADME, tissue-based, Oryctolagus cuniculus; settings: in vivo, topical_or_ocular; summary of the method: as §5
[18] = Tlast in New Zealand White Rabbit conjunctiva at 0.1 mg per eye, TOP and measured upto 72 hrs by LC-MS/MS analysis; type: ADME, tissue-based, Oryctolagus cuniculus; settings: in vivo, topical_or_ocular; summary of the method: as §5
[19] = AUClast in New Zealand White Rabbit conjunctiva at 0.1 mg per eye, TOP and measured upto 72 hrs by LC-MS/MS analysis; type: ADME, tissue-based, Oryctolagus cuniculus; design: time < 72 hrs, dose 0.1 mg, route top; settings: topical or ocular; summary of the method: as §5
[20] = AUC (0 to 24 hrs) in New Zealand White Rabbit conjunctiva at 0.1 mg per eye, TOP and measured upto 72 hrs by LC-MS/MS analysis; type: ADME, tissue-based, Oryctolagus cuniculus; design: dose 0.1 mg, time < 72 hrs, route top; settings: topical or ocular; summary of the method: as §5
[21] = AUC (0 to infinity) in New Zealand White Rabbit conjunctiva at 0.1 mg per eye, TOP and measured upto 72 hrs by LC-MS/MS analysis; type: ADME, tissue-based, Oryctolagus cuniculus; design: time < 72 hrs, dose 0.1 mg, route top; settings: topical or ocular; summary of the method: as §5
[22] = Cmax in New Zealand White Rabbit cornea at 0.1 mg per eye, TOP and measured upto 72 hrs by LC-MS/MS analysis; type: ADME, tissue-based, Oryctolagus cuniculus; design: dose 0.1 mg, time < 72 hrs, route top; settings: topical or ocular; summary of the method: as §5
[23] = Tmax in New Zealand White Rabbit cornea at 0.1 mg per eye, TOP and measured upto 72 hrs by LC-MS/MS analysis; type: ADME, tissue-based, Oryctolagus cuniculus; settings: in vivo, topical_or_ocular; summary of the method: as §5
[24] = Half life in New Zealand White Rabbit cornea at 0.1 mg per eye, TOP and measured upto 72 hrs by LC-MS/MS analysis; type: ADME, tissue-based, Oryctolagus cuniculus; settings: in vivo, topical_or_ocular; summary of the method: as §5
[25] = Tlast in New Zealand White Rabbit cornea at 0.1 mg per eye, TOP and measured upto 72 hrs by LC-MS/MS analysis; type: ADME, tissue-based, Oryctolagus cuniculus; settings: in vivo, topical_or_ocular; summary of the method: as §5
[26] = AUClast in New Zealand White Rabbit cornea at 0.1 mg per eye, TOP and measured upto 72 hrs by LC-MS/MS analysis; type: ADME, tissue-based, Oryctolagus cuniculus; design: dose 0.1 mg, time < 72 hrs, route top; settings: topical or ocular; summary of the method: as §5
[27] = AUC (0 to 24 hrs) in New Zealand White Rabbit cornea at 0.1 mg per eye, TOP and measured upto 72 hrs by LC-MS/MS analysis; type: ADME, tissue-based, Oryctolagus cuniculus; design: dose 0.1 mg, time < 72 hrs, route top; settings: topical or ocular; summary of the method: as §5
[28] = AUC (0 to infinity) in New Zealand White Rabbit cornea at 0.1 mg per eye, TOP and measured upto 72 hrs by LC-MS/MS analysis; type: ADME, tissue-based, Oryctolagus cuniculus; design: time < 72 hrs, dose 0.1 mg, route top; settings: topical or ocular; summary of the method: as §5
[29] = Cmax in New Zealand White Rabbit eye tear at 0.1 mg per eye, TOP and measured upto 72 hrs by LC-MS/MS analysis; type: ADME, tissue-based, Oryctolagus cuniculus, Secretion of lacrimal gland; design: time < 72 hrs, dose 0.1 mg, route top; settings: in vivo, topical_or_ocular; summary of the method: as §5
[30] = Half life in New Zealand White Rabbit eye tear at 0.1 mg per eye, TOP and measured upto 72 hrs by LC-MS/MS analysis; type: ADME, tissue-based, Oryctolagus cuniculus, Secretion of lacrimal gland; settings: in vivo, topical_or_ocular; summary of the method: as §5
[31] = Tlast in New Zealand White Rabbit eye tear at 0.1 mg per eye, TOP and measured upto 72 hrs by LC-MS/MS analysis; type: ADME, tissue-based, Oryctolagus cuniculus, Secretion of lacrimal gland; settings: in vivo, topical_or_ocular; summary of the method: as §5
[32] = AUClast in New Zealand White Rabbit eye tear at 0.1 mg per eye, TOP and measured upto 72 hrs by LC-MS/MS analysis; type: ADME, tissue-based, Oryctolagus cuniculus, Secretion of lacrimal gland; design: dose 0.1 mg, time < 72 hrs, route top; settings: in vivo, topical_or_ocular; summary of the method: as §5
[33] = AUC (0 to 24 hrs) in New Zealand White Rabbit eye tear at 0.1 mg per eye, TOP and measured upto 72 hrs by LC-MS/MS analysis; type: ADME, tissue-based, Oryctolagus cuniculus, Secretion of lacrimal gland; design: dose 0.1 mg, time < 72 hrs, route top; settings: in vivo, topical_or_ocular; summary of the method: as §5
[34] = AUC (0 to infinity) in New Zealand White Rabbit eye tear at 0.1 mg per eye, TOP and measured upto 72 hrs by LC-MS/MS analysis; type: ADME, tissue-based, Oryctolagus cuniculus, Secretion of lacrimal gland; design: time < 72 hrs, dose 0.1 mg, route top; settings: in vivo, topical_or_ocular; summary of the method: as §5

SMILES: O=c1ccn(C2O[C@H](COP(=O)(O)OP(=O)(O)OP(=O)(O)OP(=O)(O)OC[C@H]3O[C@@H](n4ccc(=O)[nH]c4=O)[C@H](O)[C@@H]3O)[C@@H](O)[C@H]2O)c(=O)[nH]1 (some centres undefined)
Activity [1]: Active | Activity [2]: Active | Activity [3]: Active | Activity [4]: Active | Activity [5]: Active | Activity [6]: Active | Activity [7]: Active

EC50 [8]: 342 nM | EC50 [9]: 18 nM
SMILES: CCOc1ccc(NC(=O)c2cc3nccc(-c4ccc(OC)c(OC)c4)n3n2)cc1
Activity [10]: Dose-Dependent Effect | Activity [11]: Active

solubility thermodynamic at 1.5 h [13]: 134 µM (≈ 65.3 µg/mL) | Cmax [14]: 793 ng/mL | Tmax [16]: 0.5 h | t1/2 [17]: 40.6 h | Tlast [18]: 72 h | AUC(0-t) at 72 h [19]: 9820 ng·h/mL | AUC(0-t) at 72 h [20]: 4730 ng·h/mL | AUC(0-inf) [21]: 13700 ng·h/mL | Cmax [22]: 7840 ng/mL | Tmax [23]: 0.5 h | t1/2 [24]: 23.1 h | Tlast [25]: 72 h | AUC(0-t) at 72 h [26]: 28300 ng·h/mL | AUC(0-t) at 72 h [27]: 19400 ng·h/mL | AUC(0-inf) [28]: 35800 ng·h/mL | Cmax [29]: 749 ng/mL | t1/2 [30]: 29.8 h | Tlast [31]: 72 h | AUClast [32]: 16573 ng·h/mL | AUC [33]: 7952 ng·h/mL | AUC [34]: 18750 ng·h/mL
SMILES: COc1ccc(-c2ccnc3cc(C(=O)N4CCN(C(=O)c5ccccc5)[C@@H](C)C4)nn23)cc1OC
Activity [12]: Non-Toxic | Activity [15]: Non-Toxic
